Results: ChEMBL document CHEMBL1139884, “Structure-based design, synthesis, and A-site rRNA cocrystal complexes of functionally novel aminoglycoside antibiotics: C2" ether analogues of paromomycin” (2007)
In brackets after ≈: the same amount, converted by molar mass.

Experiments:
[1] = test system: Escherichia coli; experiment: Antimicrobial activity against Escherichia coli ATCC 25922 after 20 to 24 hrs; assay type: functional
Outline: (§1)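 Broth microdilution in duplicate; compound in 2.5% DMSO in water, overnight culture added to a final inoculum of about 10^2-10^3 CFU/well. Growth read as A595 after 20-24 h at 37°C, relative to a no-compound well. MIC reported as a range: complete inhibition at the higher concentration, viable cells at the lower. Ampicillin and tetracycline are the positive controls.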

[2] = test system: Staphylococcus aureus; experiment: Antimicrobial activity against Staphylococcus aureus ATCC 13709 after 20 to 24 hrs; assay type: functional; outline: as §1

SMILES | MIC [1] [µg/mL] | MIC [2] [µg/mL]
NC[C@@H]1O[C@H](O[C@H]2[C@@H](OCCc3ccccc3)[C@H](O[C@@H]3[C@@H](O)[C@H](N)C[C@H](N)[C@H]3O[C@H]3O[C@H](CO)[C@@H](O)[C@H](O)[C@H]3N)O[C@@H]2CO)[C@H](N)[C@@H](O)[C@@H]1O | > 50 | 6 (≈ 8.34 µM)
NC[C@@H]1O[C@H](O[C@H]2[C@@H](OCCNc3cnc4ccccc4c3)[C@H](O[C@@H]3[C@@H](O)[C@H](N)C[C@H](N)[C@H]3O[C@H]3O[C@H](CO)[C@@H](O)[C@H](O)[C@H]3N)O[C@@H]2CO)[C@H](N)[C@@H](O)[C@@H]1O | 12 (≈ 15.3 µM) | 1 (≈ 1.27 µM)
NCCNCCO[C@H]1[C@H](O[C@@H]2[C@@H](O)[C@H](N)C[C@H](N)[C@H]2O[C@H]2O[C@H](CO)[C@@H](O)[C@H](O)[C@H]2N)O[C@H](CO)[C@H]1O[C@H]1O[C@@H](CN)[C@@H](O)[C@H](O)[C@H]1N | 6 (≈ 8.55 µM) | 2 (≈ 2.85 µM)
N[C@H]1[C@@H](O[C@H]2[C@H](O[C@@H]3O[C@H](CO)[C@@H](O)[C@H]3O)[C@@H](O)[C@H](N)C[C@@H]2N)O[C@H](CO)[C@@H](O)[C@@H]1O | > 100 | > 100
NC[C@@H]1O[C@H](O[C@H]2[C@@H](OCCNc3ccccc3)[C@H](O[C@@H]3[C@@H](O)[C@H](N)C[C@H](N)[C@H]3O[C@H]3O[C@H](CO)[C@@H](O)[C@H](O)[C@H]3N)O[C@@H]2CO)[C@H](N)[C@@H](O)[C@@H]1O | 50 (≈ 68 µM) | 6 (≈ 8.17 µM)
NC[C@@H]1O[C@H](O[C@H]2[C@@H](OCCNCc3ccccc3)[C@H](O[C@@H]3[C@@H](O)[C@H](N)C[C@H](N)[C@H]3O[C@H]3O[C@H](CO)[C@@H](O)[C@H](O)[C@H]3N)O[C@@H]2CO)[C@H](N)[C@@H](O)[C@@H]1O | 3 (≈ 4.01 µM) | 3 (≈ 4.01 µM)
NC[C@@H]1O[C@H](O[C@H]2[C@@H](OCCNC3CCCNC3)[C@H](O[C@@H]3[C@@H](O)[C@H](N)C[C@H](N)[C@H]3O[C@H]3O[C@H](CO)[C@@H](O)[C@H](O)[C@H]3N)O[C@@H]2CO)[C@H](N)[C@@H](O)[C@@H]1O (stereo partly specified) | 1.5 (≈ 2.02 µM) | 3 (≈ 4.04 µM)
NC[C@@H]1O[C@H](O[C@H]2[C@@H](OCCO)[C@H](O[C@@H]3[C@@H](O)[C@H](N)C[C@H](N)[C@H]3O[C@H]3O[C@H](CO)[C@@H](O)[C@H](O)[C@H]3N)O[C@@H]2CO)[C@H](N)[C@@H](O)[C@@H]1O | 12 (≈ 18.2 µM) | 12 (≈ 18.2 µM)
NC[C@@H]1O[C@H](O[C@H]2[C@@H](OCC(O)c3ccccc3)[C@H](O[C@@H]3[C@@H](O)[C@H](N)C[C@H](N)[C@H]3O[C@H]3O[C@H](CO)[C@@H](O)[C@H](O)[C@H]3N)O[C@@H]2CO)[C@H](N)[C@@H](O)[C@@H]1O (stereo partly specified) | 25 (≈ 34 µM) | 3 (≈ 4.08 µM)
NC[C@@H]1O[C@H](O[C@H]2[C@@H](OCCNCc3nc4ccccc4[nH]3)[C@H](O[C@@H]3[C@@H](O)[C@H](N)C[C@H](N)[C@H]3O[C@H]3O[C@H](CO)[C@@H](O)[C@H](O)[C@H]3N)O[C@@H]2CO)[C@H](N)[C@@H](O)[C@@H]1O | > 100 | > 100
NC[C@@H]1O[C@H](O[C@H]2[C@@H](O)[C@H](O[C@@H]3[C@@H](O)[C@H](N)C[C@H](N)[C@H]3O[C@H]3O[C@H](CO)[C@@H](O)[C@H](O)[C@H]3N)O[C@@H]2CO)[C@H](N)[C@@H](O)[C@@H]1O [PAROMOMYCIN] | 3 (≈ 4.87 µM) | 1 (≈ 1.62 µM)
NC[C@@H]1O[C@H](O[C@H]2[C@@H](OCCNc3cccc(O)c3)[C@H](O[C@@H]3[C@@H](O)[C@H](N)C[C@H](N)[C@H]3O[C@H]3O[C@H](CO)[C@@H](O)[C@H](O)[C@H]3N)O[C@@H]2CO)[C@H](N)[C@@H](O)[C@@H]1O | 12 (≈ 16 µM) | 2 (≈ 2.66 µM)
NCCCNCCO[C@H]1[C@H](O[C@@H]2[C@@H](O)[C@H](N)C[C@H](N)[C@H]2O[C@H]2O[C@H](CO)[C@@H](O)[C@H](O)[C@H]2N)O[C@H](CO)[C@H]1O[C@H]1O[C@@H](CN)[C@@H](O)[C@H](O)[C@H]1N | 25 (≈ 34.9 µM) | 3 (≈ 4.19 µM)
CC(=O)N(CCO[C@H]1[C@H](O[C@@H]2[C@@H](O)[C@H](N)C[C@H](N)[C@H]2O[C@H]2O[C@H](CO)[C@@H](O)[C@H](O)[C@H]2N)O[C@H](CO)[C@H]1O[C@H]1O[C@@H](CN)[C@@H](O)[C@H](O)[C@H]1N)CCc1ccccc1 | 10 (≈ 12.4 µM) | 1 (≈ 1.24 µM)
NC[C@@H]1O[C@H](O[C@H]2[C@@H](OCCNCC3CCCNC3)[C@H](O[C@@H]3[C@@H](O)[C@H](N)C[C@H](N)[C@H]3O[C@H]3O[C@H](CO)[C@@H](O)[C@H](O)[C@H]3N)O[C@@H]2CO)[C@H](N)[C@@H](O)[C@@H]1O (stereo partly specified) | 1.5 (≈ 1.98 µM) | 3 (≈ 3.97 µM)
N[C@H]1[C@@H](O[C@H]2[C@H](O[C@@H]3O[C@H](CO)[C@@H](O)[C@H]3OCCNCCc3ccccc3)[C@@H](O)[C@H](N)C[C@@H]2N)O[C@H](CO)[C@@H](O)[C@@H]1O | > 100 | 12 (≈ 19.9 µM)
NC[C@@H]1O[C@H](O[C@H]2[C@@H](OCCNc3cccnc3)[C@H](O[C@@H]3[C@@H](O)[C@H](N)C[C@H](N)[C@H]3O[C@H]3O[C@H](CO)[C@@H](O)[C@H](O)[C@H]3N)O[C@@H]2CO)[C@H](N)[C@@H](O)[C@@H]1O | 12 (≈ 16.3 µM) | < 1.5
CCCCCCCCN(CCCCCCCC)CCO[C@H]1[C@H](O[C@H]2C(O[C@H]3O[C@H](CO)[C@@H](O)[C@H](O)[C@H]3N)[C@@H](N)C[C@@H](N)[C@@H]2O)O[C@H](CO)[C@H]1O[C@H]1O[C@@H](CN)[C@@H](O)[C@H](O)[C@H]1N (stereo partly specified) | 5 (≈ 5.66 µM) | 1.2 (≈ 1.36 µM)
NC[C@@H]1O[C@H](O[C@H]2[C@@H](OCCNCCN3C(=O)c4cccc5cccc(c45)C3=O)[C@H](O[C@@H]3[C@@H](O)[C@H](N)C[C@H](N)[C@H]3O[C@H]3O[C@H](CO)[C@@H](O)[C@H](O)[C@H]3N)O[C@@H]2CO)[C@H](N)[C@@H](O)[C@@H]1O | > 40 | 10 (≈ 11.3 µM)
NC[C@@H]1O[C@H](O[C@H]2[C@@H](OCCNCCc3ccc4ccccc4c3)[C@H](O[C@@H]3[C@@H](O)[C@H](N)C[C@H](N)[C@H]3O[C@H]3O[C@H](CO)[C@@H](O)[C@H](O)[C@H]3N)O[C@@H]2CO)[C@H](N)[C@@H](O)[C@@H]1O | 10 (≈ 12.3 µM) | 1 (≈ 1.23 µM)
NC[C@@H]1O[C@H](O[C@H]2[C@@H](OCCCCCc3ccccc3)[C@H](O[C@@H]3[C@@H](O)[C@H](N)C[C@H](N)[C@H]3O[C@H]3O[C@H](CO)[C@@H](O)[C@H](O)[C@H]3N)O[C@@H]2CO)[C@H](N)[C@@H](O)[C@@H]1O | 10 (≈ 13.1 µM) | 3 (≈ 3.94 µM)
NC[C@@H]1O[C@H](O[C@H]2[C@@H](OCCOCCCc3ccccc3)[C@H](O[C@@H]3[C@@H](O)[C@H](N)C[C@H](N)[C@H]3O[C@H]3O[C@H](CO)[C@@H](O)[C@H](O)[C@H]3N)O[C@@H]2CO)[C@H](N)[C@@H](O)[C@@H]1O | 20 (≈ 25.7 µM) | 5 (≈ 6.43 µM)

Further lines, results first:

MIC [1] [µg/mL] | MIC [2] [µg/mL] | SMILES
10 (≈ 12.2 µM) | 5 (≈ 6.08 µM) | COc1cc(CCNCCO[C@H]2[C@H](O[C@@H]3[C@@H](O)[C@H](N)C[C@H](N)[C@H]3O[C@H]3O[C@H](CO)[C@@H](O)[C@H](O)[C@H]3N)O[C@H](CO)[C@H]2O[C@H]2O[C@@H](CN)[C@@H](O)[C@H](O)[C@H]2N)cc(OC)c1
20 (≈ 23.8 µM) | 5 (≈ 5.96 µM) | NC[C@@H]1O[C@H](O[C@H]2[C@@H](OCCNCCc3ccc(-c4ccccc4)cc3)[C@H](O[C@@H]3[C@@H](O)[C@H](N)C[C@H](N)[C@H]3O[C@H]3O[C@H](CO)[C@@H](O)[C@H](O)[C@H]3N)O[C@@H]2CO)[C@H](N)[C@@H](O)[C@@H]1O
6 (≈ 12 µM) | 12 (≈ 24.1 µM) | NCCO[C@H]1[C@H](O[C@@H]2[C@@H](O)[C@H](N)C[C@H](N)[C@H]2O[C@H]2O[C@H](CO)[C@@H](O)[C@H](O)[C@H]2N)O[C@H](CO)[C@H]1O
> 10 | 2.5 (≈ 2.78 µM) | NC[C@@H]1O[C@H](O[C@H]2[C@@H](OCCNCCc3cc(C(F)(F)F)cc(C(F)(F)F)c3)[C@H](O[C@@H]3[C@@H](O)[C@H](N)C[C@H](N)[C@H]3O[C@H]3O[C@H](CO)[C@@H](O)[C@H](O)[C@H]3N)O[C@@H]2CO)[C@H](N)[C@@H](O)[C@@H]1O
3 (≈ 4.05 µM) | 3 (≈ 4.05 µM) | NC[C@@H]1O[C@H](O[C@H]2[C@@H](OCCNC3CCCCC3)[C@H](O[C@@H]3[C@@H](O)[C@H](N)C[C@H](N)[C@H]3O[C@H]3O[C@H](CO)[C@@H](O)[C@H](O)[C@H]3N)O[C@@H]2CO)[C@H](N)[C@@H](O)[C@@H]1O
20 (≈ 27.3 µM) | 3 (≈ 4.09 µM) | NC[C@@H]1O[C@H](O[C@H]2[C@@H](OCCCc3ccccc3)[C@H](O[C@@H]3[C@@H](O)[C@H](N)C[C@H](N)[C@H]3O[C@H]3O[C@H](CO)[C@@H](O)[C@H](O)[C@H]3N)O[C@@H]2CO)[C@H](N)[C@@H](O)[C@@H]1O
10 (≈ 12.6 µM) | 3 (≈ 3.79 µM) | NC[C@@H]1O[C@H](O[C@H]2[C@@H](OCCNCCCCc3ccccc3)[C@H](O[C@@H]3[C@@H](O)[C@H](N)C[C@H](N)[C@H]3O[C@H]3O[C@H](CO)[C@@H](O)[C@H](O)[C@H]3N)O[C@@H]2CO)[C@H](N)[C@@H](O)[C@@H]1O
12 (≈ 16.3 µM) | 2 (≈ 2.72 µM) | NC[C@@H]1O[C@H](O[C@H]2[C@@H](OCCNc3ccccn3)[C@H](O[C@@H]3[C@@H](O)[C@H](N)C[C@H](N)[C@H]3O[C@H]3O[C@H](CO)[C@@H](O)[C@H](O)[C@H]3N)O[C@@H]2CO)[C@H](N)[C@@H](O)[C@@H]1O
25 (≈ 33.7 µM) | 2 (≈ 2.7 µM) | NC[C@@H]1O[C@H](O[C@H]2[C@@H](OCCNC3CCNCC3)[C@H](O[C@H]3C(O[C@H]4O[C@H](CO)[C@@H](O)[C@H](O)[C@H]4N)[C@@H](N)C[C@@H](N)[C@@H]3O)O[C@@H]2CO)[C@H](N)[C@@H](O)[C@@H]1O (stereo partly specified)
5 (≈ 6.02 µM) | 0.6 (≈ 0.722 µM) | NC[C@@H]1O[C@H](O[C@H]2[C@@H](OCCNCCc3ccc(C(F)(F)F)cc3)[C@H](O[C@@H]3[C@@H](O)[C@H](N)C[C@H](N)[C@H]3O[C@H]3O[C@H](CO)[C@@H](O)[C@H](O)[C@H]3N)O[C@@H]2CO)[C@H](N)[C@@H](O)[C@@H]1O
12 (≈ 18.2 µM) | 2 (≈ 3.04 µM) | NCCO[C@H]1[C@H](O[C@@H]2[C@@H](O)[C@H](N)C[C@H](N)[C@H]2O[C@H]2O[C@H](CO)[C@@H](O)[C@H](O)[C@H]2N)O[C@H](CO)[C@H]1O[C@H]1O[C@@H](CN)[C@@H](O)[C@H](O)[C@H]1N
